This is one part of a sample in which hits are shown more often than they occur.
Fibroblast inh – blocks proliferation of human lung fibroblasts; LL 47 human lung fibroblast viability, ATP luminescence; active compounds read low; AID 719; viability, % at 10 µM; 85,000 compounds, 1.1% hits;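 active means viability at or below 50% in the single dose screen; inactive means viability above 50%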;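 further: compound exposure lasted 72 h before the ATP readout; 100% = median luminescence of untreated cell-only wells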
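material = human LL 47 lung fibroblast cells | dosing = compounds added from tenfold dosing solution, 0.1% DMSO final | timing = overnight cell rest, 72 h compound treatment at 37 °C | measured by = CellTiter-Glo luminescence measuring cellular ATP | evaluation = % viability versus median cells-only luminescence | control set = cell-only wells, no compound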
bCat KO growth – beta-catenin-lacking colon tumor cell growth suppression; HCT116 beta-catenin knockout viability, CellTiter-Glo, 60 h; active compounds read low; viability, % at 10 µM; 140,000 compounds, 1.5% hits; AID 818;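 active means viability at or under a set limit, the compound median less 4 SD, cut at about 6% in these data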;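 further: 0% = Hyamine 1622 control at 20 µM and 100% = untreated cell control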
H69AR growth 86K – growth inhibitors of human H69AR lung tumor cells. H69AR lung tumor viability, ATP luminescence, 72 h; active compounds read low. 85,000 compounds, 6% hits. viability, % at 10 µM;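 active means viability at or below 40%; inactive means viability above 40%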;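 further: multidrug resistant small cell line overexpressing MRP-1 efflux transporter; 100% = mean luminescence of untreated control wells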
HCT116 PTEN-null – PTEN-deleted cell growth suppression | HCT116 PTEN-null viability, CellTiter-Glo, 60 h; active compounds read low | viability, % at 10 µM | 140,000 compounds, 1.2% hits;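 active means viability at or below a set limit, 4 SD under the median of all tested compounds, cut at about 3.7% in these data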;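 further: PTEN knockout HCT116 line with beta catenin targeted HCT116 as companion control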
HUVEC prolif 384 – inhibitors of human endothelial cell proliferation; 86,000 compounds, 1.1% hits; HUVEC proliferation, CellTiter-Glo luminescence, 72 h; active compounds read low; AID 648; viability, % at 10 µM (by protocol);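 active means viability at or below 30%; inactive means viability above 30%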;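 further: 100% = median luminescence of DMSO-only cell control wells on each plate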
Numbers without * were called inactive; x = no result shown.

SMILES | Fibroblast inh | bCat KO growth | H69AR growth 86K | HCT116 PTEN-null | HUVEC prolif 384
Cc1ccc(-n2c(O)c(C=Nc3ccccc3N)c(=O)[nH]c2=O)cc1C | 110 | 78 | 13* | 73 | 99
C[n+]1ccc(-c2ccncc2)cc1 | 100 | 96 | 95 | 86 | 106
CCOc1ccc(-n2c(O)c(C=Nc3ccc(N4CCOCC4)cc3)c(=O)[nH]c2=O)cc1 | 100 | 98 | 75 | 110 | 99
CN[C@H]1C[C@H]2O[C@@](C)([C@H]1OC)n1c3ccccc3c3c4c(c5c6ccccc6n2c5c31)C(=O)NC4 | x | 2.1* | x | 1.2* | x
COc1cc(N2CCOCC2)ccc1/C=C1\C(=O)NC(=O)N(C2CCCCC2)C1=O | x | 88 | x | 88 | x
COc1ccc(-n2c(O)c(C=Nc3c(C)n(C)n(-c4ccccc4)c3=O)c(=O)[nH]c2=O)cc1 | x | 83 | x | 97 | x
COC(=O)[C@H]1C[C@@H]1[C@H](NP(=O)(c1ccccc1)c1ccccc1)c1ccccc1 | x | 87 | x | 85 | x
CN1CCC(N(C)c2nc(-c3ccc([N+](=O)[O-])cc3)nc3ccccc23)CC1 | x | 1.5* | x | 1.5* | x
O=C(Nc1cccc(Cl)c1)c1c(O)c2c(n(Cc3ccccc3)c1=O)CCCC2 | x | 83 | x | 88 | x
CCCCCn1c(=O)c(C(=O)Nc2ccncc2)c(O)c2ccccc21 | 49* | x | 5.1* | x | 69
CCCCn1c(NC(=O)c2ccc(Br)o2)c(C(=O)OCC)c2nc3ccccc3nc21 | x | 82 | x | 90 | x
CCCCn1c(=O)c(C(=O)Nc2ccsc2C(=O)OC)c(O)c2ccccc21 | x | 3.2* | x | 3.1* | x
C[C@H]1O[C@@H](O[C@H]2[C@@H](O)C[C@H](O[C@H]3[C@@H](O)C[C@H](O[C@H]4CC[C@@]5(C)[C@H](CC[C@@H]6[C@@H]5CC[C@]5(C)[C@@H](C7=CC(=O)OC7)CC[C@]65O)C4)O[C@@H]3C)O[C@@H]2C)C[C@H](O)[C@@H]1O | x | 4.9* | x | 6 | x
Cc1ccc(-n2c(O)c(C=NCc3cccnc3)c(=O)[nH]c2=O)cc1C | 95 | 99 | 89 | 107 | 86
CCCCCn1c(=O)c(C(=O)NCc2ccncc2)c(O)c2ccccc21 | 60 | 19 | 14* | 16 | 67
CN1C2CCC1/C(=C/c1ccccn1)C(=O)/C2=C\c1ccccn1 | x | 1.8* | x | 1.8* | x
CCOC(=O)c1c(C)n(Cc2ccccc2)c2ccc(OCC(O)CN3C(=O)CNC3=O)cc12 (configuration not stated) | 102 | 92 | 27* | 92 | 86
Cc1c(NC(=O)C(C)OC(=O)Cc2ccccc2)c(=O)n(-c2ccccc2)n1C (configuration not stated) | x | 98 | x | 94 | x
Cc1nc2ccccc2c(=O)n1-c1ccc(F)cc1 | 107 | 92 | 88 | 108 | 103
CC1(c2ccccc2)NCCN2C(=O)CSC21 (configuration not stated) | 108 | 97 | 69 | 102 | 106
O=c1[nH]c(=O)n(Cc2ccccc2)c(O)c1C=Nc1ccc(CN2CCOCC2)cc1 | 103 | 98 | 80 | 92 | 91
COc1cccc(-c2cc(C(F)(F)F)n3nc(C(=O)N4CCC5(CC4)OCCO5)cc3n2)c1 | 108 | 84 | 76 | 94 | 93
C[C@@H]1O[C@@H](O[C@H]2C[C@@H](O)[C@]3(CO)[C@H]4[C@H](O)C[C@]5(C)[C@@H](C6=CC(=O)OC6)CC[C@]5(O)[C@@H]4CC[C@]3(O)C2)[C@H](O)[C@H](O)[C@H]1O | x | 5.7* | x | 4 | x
Cn1c(O)c(C=NC2CC3CCC2(C)C3(C)C)c(=O)[nH]c1=O (configuration not stated) | 98 | 84 | 86 | 91 | 97
CCCCn1c(O)c(C=NC2CC3CCC2(C)C3(C)C)c(=O)[nH]c1=O (configuration not stated) | 96 | 56 | 15* | 36 | 98
SMILES | Fibroblast inh | bCat KO growth | H69AR growth 86K | HCT116 PTEN-null | HUVEC prolif 384
CCOC(=O)CCN=Cc1c(O)n(-c2ccc(Br)cc2)c(=O)[nH]c1=O | 102 | 91 | 92 | 94 | 106
CCN1CCN(Cc2cc(C(C)(C)C)c(O)c(C(C)(C)C)c2)CC1 | 93 | 86 | 94 | 77 | 94
CCCCCCn1c(=O)c(C(=O)Nc2c(C)n(C)n(-c3ccccc3)c2=O)c(O)c2ccccc21 | 62 | x | 12* | x | 51
CN1C(=O)C(=Cc2ccccc2Oc2ccc(Cl)c(F)c2)C(=O)N(C)C1=O | x | 80 | x | 89 | x
CCOC(=O)c1c(C)n(Cc2ccc3c(c2)OCO3)c2ccc(O)cc12 | 94 | 82 | 94 | 84 | 82
Nc1c2c(nc3sc4c(c13)CCCCC4)CCCC2 | x | 3.4* | x | 7 | x

Screening results from PubChem.
